Experiments:
[1] = system: L. infantum MHOM/TN/80/IPT1 promastigotes; experiment: L. infantum viability assay; type: cell-based, Leishmania infantum
Summary of the method: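 Late log/stationary promastigotes, kept in EMTM at 26–28 °C, then RPMI-PY. Plated at 2.5 × 10^6 parasites per mL with 20 μM test compound, 72 h, 26 °C, in duplicate, miltefosine as positive control. Viability by CellTiter 96 aqueous assay gives % inhibition. SI is THP-1 CC50 divided by promastigote IC50. IC50 comes from 20–0.31 μM dilutions, fitted by nonlinear regression with unconstrained Hill slope.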

[2] = Cytotoxicity on PMA-differentiated THP-1 cells; type: cell-based; conditions: human, PMA-differentiated macrophage-like THP-1 cells
Summary of the method: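 Human THP-1 cells grown in RPMI-1640 with 10% heat-inactivated FBS, 2 mM L-glutamine, penicillin and streptomycin at 37 °C, 5% CO2. Seeded at 5 × 10^6 cells per mL and differentiated 48 h with 20 ng mL−1 PMA. After adhesion, exposed to 1:2 dilutions (100 to 3.12 μM), in duplicate, with untreated and miltefosine controls. CellTiter 96 aqueous read-out; CC50 by nonlinear regression, mean and 95% CI.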

[3] = molecular target: L. donovani DNA topoisomerase I; conditions: L. donovani DNA topoisomerase I poison; cited from earlier work

## CCCCCCCCCCCCCCCCOP(=O)([O-])OCC[N+](C)(C)C [MILT, Miltefosine]
[1]; CC50 THP-1 / IC50 L. infantum promastigotes
  SI (selectivity index = CC50/IC50): 9.9
[1]; Leishmania infantum, 72 h, read-out: L. infantum IC50 (μM) (95% CI), L. infantum MHOM/TN/80/IPT1 promastigotes, 72 h, mean and 95% CI, duplicate experiments
  IC50: 3.7 µM
[2]
  CC50: 36.6 µM

## c1ccc2c(Cc3c[nH]c4ccccc34)c[nH]c2c1 [DIM, 3,3′-Diindolylmethane]
[3]
  IC50: 1.2 µM

Reference: article PMC11092366 (RSC Advances, 2024)
